Assay [1] deals with holo-CaM (Ca-bound human calmodulin) (Homo sapiens, UniProt P0DP23). Briefly: NMR titration. The settings on record: compared with literature membrane binding, [55], [56]. In outline: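 Human CaM was expressed in E. coli and purified, ¹⁵N-labelled, holo form, held constant at 100 μM. It was titrated with N-acetylated α-syn, as the 1–19 peptide or the full-length protein, in 50 mM MES, 100 mM NaCl, 3 mM CaCl₂, pH 6.4, 5% D₂O. Amide shifts were read by ¹⁵N HSQC at 800 MHz, 310 K. Ten amides were scaled to one reference residue and fitted globally to a two-state 1:1 model.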

The target in another assay is CaM. The following applies: non-acetylated α-syn, cited from earlier work.
Another assay relates to apo-CaM. The settings on record: non-acetylated α-syn; ref [28], [29]; cited from earlier work.
The conditions of assay [2]: ref [36]; cited from earlier work.
The conditions of assay [3]: non-acetylated form; ref [28]; cited from earlier work.

pKd: −log10 of the molar value. “Also recorded” adds a separate entry of the source.

Take “α-syn: Full-length non-acetylated α-syn expressed in E. coli”: the “binding constant to holo-CaM relative to membranes containing anionic lipids” value in assay [1] was “comparable”. Besides, the “binding affinity (two earlier studies)” value on CaM (ref [28], [29]) is listed as “submicromolar range”. For the same substance, the pKd at CaM (read-out: dissociation constant (later study), ref [30]) was approximately 5.00. Also, the “interaction with apo-CaM in earlier studies” value in the assay with apo-CaM is “There is disagreement whether apo-CaM can interact with α-syn; also recorded: one report seeing interaction only in the presence of calcium-bound (holo-) CaM whereas the other observed little difference between the two forms”. In addition, the “affinity for negatively charged membranes, effect of N-terminal acetylation” value in assay [2] is reported as “N-terminal acetylation increases its affinity for negatively charged membranes”. For the same substance, the “competition of CaM with membrane for α-syn binding” value in assay [3] was “CaM can compete with the membrane for α-syn binding”.

Source of the values: paper PMC3758425 (Biochemistry, 2013).
